We go through 19 compounds from ChEMBL document CHEMBL4043311, “Developing Equipotent Teixobactin Analogues against Drug-Resistant Bacteria and Discovering a Hydrophobic Interaction between Lipid II and Teixobactin” (J Med Chem, 2018).

Converted amounts (≈) assume the structure as drawn.

This experiment relates to Staphylococcus aureus. As to the kind of experiment: Antibacterial activity against methicillin-resistant Staphylococcus aureus BAA-1695 after 20 hrs by broth microdilution method. It counts as functional. To be noted: BAA-1695, 20 h. An outline of the steps: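 Broth microdilution per CLSI in cation-adjusted Mueller-Hinton broth with 0.002% polysorbate 80. Analogues were made up as 10 mg/mL DMSO stocks, then diluted in MHB. Inoculum approx. 5×10^5 cells/mL. Incubated 20 h at 37°C; MIC taken as the lowest concentration with no visible growth. Run three times.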
(In general: In broth dilution the organism is exposed to a series of concentrations in liquid medium.)
In general, MIC refers to the least concentration at which growth counts as inhibited. Low readings indicate a more susceptible organism, high ones a less susceptible organism. Regarding `CC[C@@H](C)[C@@H](NC(=O)[C@@H](CCC(N)=O)NC(=O)[C@H](CO)NC(=O)[C@@H](NC(=O)[C@H](N)Cc1ccc(-c2ccccc2)cc1)[C@@H](C)CC)C(=O)N[C@H](C(=O)N[C@@H](CO)C(=O)N[C@H]1C(=O)N[C@@H](C)C(=O)N[C@@H](CCCNC(=N)N)C(=O)N[C@@H]([C@@H](C)CC)C(=O)O[C@H]1C)[C@@H](C)CC`, inhibition of growth (MIC) required 1 µg/mL (≈ 0.765 µM).
For the compound `CC[C@@H](C)[C@@H](NC(=O)[C@@H](CCC(N)=O)NC(=O)[C@H](CO)NC(=O)[C@@H](NC(=O)[C@H](N)Cc1ccc(O[C@H]2O[C@@H](CO)[C@@H](O)[C@@H](O)[C@@H]2O)cc1)[C@@H](C)CC)C(=O)N[C@H](C(=O)N[C@@H](CO)C(=O)N[C@H]1C(=O)N[C@@H](C)C(=O)N[C@@H](CCCNC(=N)N)C(=O)N[C@@H]([C@@H](C)CC)C(=O)O[C@H]1C)[C@@H](C)CC`, the MIC is over 32 µg/mL.
With `CC[C@@H](C)[C@@H](NC(=O)[C@@H](CCC(N)=O)NC(=O)[C@H](CO)NC(=O)[C@@H](NC(=O)[C@H](N)Cc1ccc(O)cc1)[C@@H](C)CC)C(=O)N[C@H](C(=O)N[C@@H](CO)C(=O)N[C@H]1C(=O)N[C@@H](C)C(=O)N[C@@H](CCCNC(=N)N)C(=O)N[C@@H]([C@@H](C)CC)C(=O)O[C@H]1C)[C@@H](C)CC` the figure was over 32 µg/mL.
The compound `CC[C@@H](C)[C@@H](NC(=O)[C@@H](CCC(N)=O)NC(=O)[C@H](CO)NC(=O)[C@@H](NC(=O)[C@H](N)Cc1ccc(C)cc1)[C@@H](C)CC)C(=O)N[C@H](C(=O)N[C@@H](CO)C(=O)N[C@H]1C(=O)N[C@@H](C)C(=O)N[C@@H](CCCNC(=N)N)C(=O)N[C@@H]([C@@H](C)CC)C(=O)O[C@H]1C)[C@@H](C)CC` showed a minimum inhibitory concentration (MIC) of 2 µg/mL (≈ 1.61 µM).
For the compound `CC[C@@H](C)[C@@H](NC(=O)[C@@H](CCC(N)=O)NC(=O)[C@H](CO)NC(=O)[C@@H](NC(=O)[C@H](N)Cc1ccc(-c2ccc(-c3ccccc3)cc2)cc1)[C@@H](C)CC)C(=O)N[C@H](C(=O)N[C@@H](CO)C(=O)N[C@H]1C(=O)N[C@@H](C)C(=O)N[C@@H](CCCCN)C(=O)N[C@@H]([C@@H](C)CC)C(=O)O[C@H]1C)[C@@H](C)CC`, the MIC came to 1 µg/mL (≈ 0.738 µM).
`CC[C@H](C)[C@H](NC(=O)[C@H](N)Cc1ccccc1)C(=O)N[C@@H](COP(=O)(O)O)C(=O)N[C@H](CCC(N)=O)C(=O)N[C@@H](C(=O)N[C@H](C(=O)N[C@@H](CO)C(=O)N[C@H]1C(=O)N[C@@H](C)C(=O)N[C@@H](CCCNC(=N)N)C(=O)N[C@@H]([C@@H](C)CC)C(=O)O[C@H]1C)[C@@H](C)CC)C(C)C` had an MIC of over 32 µg/mL.
Compound `CC[C@@H](C)[C@@H](NC(=O)[C@@H](CCC(N)=O)NC(=O)[C@H](CO)NC(=O)[C@@H](NC(=O)[C@H](N)Cc1ccc(-c2ccc(C)cc2)cc1)[C@@H](C)CC)C(=O)N[C@H](C(=O)N[C@@H](CO)C(=O)N[C@H]1C(=O)N[C@@H](C)C(=O)N[C@@H](CCCCN)C(=O)N[C@@H]([C@@H](C)CC)C(=O)O[C@H]1C)[C@@H](C)CC` displayed an MIC of 0.5 µg/mL (≈ 0.387 µM).
`CC[C@@H](C)[C@@H](NC(=O)[C@@H](CCC(N)=O)NC(=O)[C@H](CO)NC(=O)[C@@H](N)[C@@H](C)CC)C(=O)N[C@H](C(=O)N[C@@H](CO)C(=O)N[C@H]1C(=O)N[C@@H](C)C(=O)N[C@@H](CCCNC(=N)N)C(=O)N[C@@H]([C@@H](C)CC)C(=O)O[C@H]1C)[C@@H](C)CC` came in with an MIC of over 32 µg/mL.
The compound `CC[C@@H](C)[C@@H](NC(=O)[C@@H](CCCNC(=N)N)NC(=O)[C@H](CO)NC(=O)[C@@H](NC(=O)[C@H](N)Cc1ccc(-c2ccccc2)cc1)[C@@H](C)CC)C(=O)N[C@H](C(=O)N[C@@H](CO)C(=O)N[C@H]1C(=O)N[C@@H](C)C(=O)N[C@@H](CCCCN)C(=O)N[C@@H]([C@@H](C)CC)C(=O)O[C@H]1C)[C@@H](C)CC` registered an MIC of 2 µg/mL (≈ 1.53 µM).
In the case of `CC[C@@H](C)[C@@H](NC(=O)[C@@H](CCC(N)=O)NC(=O)[C@H](CO)NC(=O)[C@@H](NC(=O)[C@@H](Cc1ccccc1)NC)[C@@H](C)CC)C(=O)N[C@H](C(=O)O)[C@@H](C)CC`, the MIC was over 32 µg/mL.
In the case of `CC[C@@H](C)[C@@H](NC(=O)[C@@H](CCC(N)=O)NC(=O)[C@H](CO)NC(=O)[C@@H](NC(=O)C(Cc1ccccc1)NC)[C@@H](C)CC)C(=O)N[C@H](C(=O)N[C@@H](CO)C(=O)N[C@H]1C(=O)N[C@@H](C)C(=O)N[C@@H](CCCNC(=N)N)C(=O)N[C@@H]([C@@H](C)CC)C(=O)O[C@H]1C)[C@@H](C)CC` (some centres undefined), the MIC was found to be 2 µg/mL (≈ 1.61 µM).
Compound `CCCc1ccc(-c2ccc(C[C@@H](N)C(=O)N[C@H](C(=O)N[C@@H](CO)C(=O)N[C@H](CCC(N)=O)C(=O)N[C@@H](C(=O)N[C@H](C(=O)N[C@@H](CO)C(=O)N[C@H]3C(=O)N[C@@H](C)C(=O)N[C@@H](CCCCN)C(=O)N[C@@H]([C@@H](C)CC)C(=O)O[C@H]3C)[C@@H](C)CC)[C@H](C)CC)[C@@H](C)CC)cc2)cc1` gave an MIC of 0.5 µg/mL (≈ 0.379 µM).
The compound `CC[C@@H](C)[C@@H](NC(=O)[C@@H](CCC(N)=O)NC(=O)[C@H](CO)NC(=O)[C@@H](NC(=O)[C@@H](Cc1ccccc1)NC)[C@@H](C)CC)C(=O)N[C@H](C(=O)N[C@@H](CO)C(=O)N[C@H]1C(=O)N[C@@H](C)C(=O)N[C@@H](CCCCN)C(=O)N[C@@H]([C@@H](C)CC)C(=O)O[C@H]1C)[C@@H](C)CC` displayed a minimal inhibitory concentration (MIC) of 1 µg/mL (≈ 0.822 µM).
Take `CC[C@@H](C)[C@H]1NC(=O)[C@H](CCCNC(=N)N)NC(=O)[C@H](C)NC(=O)[C@H](NC(=O)[C@@H](N)CO)[C@H](C)CC1=O`: the MIC is over 32 µg/mL.
As for `CC[C@@H](C)[C@@H](NC(=O)[C@@H](CCC(=O)NCCN(C)C)NC(=O)[C@H](CO)NC(=O)[C@@H](NC(=O)[C@H](N)Cc1ccc(-c2ccccc2)cc1)[C@@H](C)CC)C(=O)N[C@H](C(=O)N[C@@H](CO)C(=O)N[C@H]1C(=O)N[C@@H](C)C(=O)N[C@@H](CCCCN)C(=O)N[C@@H]([C@@H](C)CC)C(=O)O[C@H]1C)[C@@H](C)CC`, the figure is 2 µg/mL (≈ 1.48 µM); as for `CC[C@@H](C)[C@@H](NC(=O)[C@@H](CCC(N)=O)NC(=O)[C@H](CO)NC(=O)[C@@H](NC(=O)[C@H](N)Cc1ccc(N)cc1)[C@@H](C)CC)C(=O)N[C@H](C(=O)N[C@@H](CO)C(=O)N[C@H]1C(=O)N[C@@H](C)C(=O)N[C@@H](CCCNC(=N)N)C(=O)N[C@@H]([C@@H](C)CC)C(=O)O[C@H]1C)[C@@H](C)CC`, over 32 µg/mL.
With `CC[C@@H](C)[C@@H](NC(=O)[C@@H](CCCN)NC(=O)[C@H](CO)NC(=O)[C@@H](NC(=O)[C@H](N)Cc1ccc(-c2ccccc2)cc1)[C@@H](C)CC)C(=O)N[C@H](C(=O)N[C@@H](CO)C(=O)N[C@H]1C(=O)N[C@@H](C)C(=O)N[C@@H](CCCCN)C(=O)N[C@@H]([C@@H](C)CC)C(=O)O[C@H]1C)[C@@H](C)CC` the figure was 2 µg/mL (≈ 1.58 µM).
`CC[C@@H](C)[C@@H](NC(=O)[C@@H](CCC(N)=O)NC(=O)[C@H](CO)NC(=O)[C@@H](NC(=O)[C@@H](Cc1ccccc1)NC(=O)CN1CCOCC1)[C@@H](C)CC)C(=O)N[C@H](C(=O)N[C@@H](CO)C(=O)N[C@H]1C(=O)N[C@@H](C)C(=O)N[C@@H](CCCNC(=N)N)C(=O)N[C@@H]([C@@H](C)CC)C(=O)O[C@H]1C)[C@@H](C)CC` yielded a minimal inhibitory concentration (MIC) of over 32 µg/mL.
With `CC[C@@H](C)[C@@H](NC(=O)[C@@H](CCC(N)=O)NC(=O)[C@H](CO)NC(=O)[C@@H](NC(=O)[C@H](N)Cc1ccc(-c2ccc(C(F)(F)F)cc2)cc1)[C@@H](C)CC)C(=O)N[C@H](C(=O)N[C@@H](CO)C(=O)N[C@H]1C(=O)N[C@@H](C)C(=O)N[C@@H](CCCCN)C(=O)N[C@@H]([C@@H](C)CC)C(=O)O[C@H]1C)[C@@H](C)CC` the figure was 0.5 µg/mL (≈ 0.371 µM).
